CendR NRP1 mod = modulators of CendR peptide binding to human neuropilin-1; inhibition, % at 25 µM; hit rate 0.85% among 360,000; FAM-RPARPAR peptide binding to NRP-1, fluorescence polarization; AID 602438;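 active = inhibition or corrected inhibition above about 18%, plus a signal ratio from 0.5 to 1.5, limit read from the data, passing the limit was not always enough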
KLK7 zymogen act = activates the human kallikrein-7 zymogen; P49862; purified proKLK7, EDANS-DABCYL substrate fluorescence; 100% is mature enzyme control, 0% vehicle; activation, % at 7 µM; hit rate 0.9% among 370,000;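 active = activation above the mean of all tested compounds plus 3 SD, computed per campaign excluding outliers beyond control limits, cut at about 13% in these data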
Tn6 DDE FP = inhibitors of Tn6 peptide binding to human fibrin DD(E); P02675; Fibrin DD(E) TRITC-Tn6 fluorescence polarization displacement; inhibition, % at 8.3 µM; hit rate 0.21% among 370,000; AID 720509;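 active = inhibition above a per-campaign cutoff: mean of compounds within control limits plus 3 SD, cut at about 15% in these data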;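 also: 0% = median of all compound wells on the plate and 100% = blocking peptide control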
DDE Tn7 FP inh = disrupts Tn7 cyclic peptide binding to fibrin D-Dimer-E complex. AID 720508. hit rate 0.13% among 370,000. P02675. inhibition, % at 8.3 µM. FP displacement of FITC-Tn7 peptide from fibrin DD(E); 0% = median of compound wells per plate;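 active = inhibition above the mean of compounds falling within the control limits plus 3 SD of them, cut at about 14% in these data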;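 also: 0% = plate median of compound wells and 100% = 10 µM Aha-Tn7 peptide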
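assay system = human clot-derived fibrin DD(E) complex | quantity = Fibrin-DD(E) at 2 µM final | timing = 10 min preincubation, 3 h with tracer, room temperature | signal = fluorescence polarization | measure = percent inhibition | benchmarks = high control wells with 10 µM unlabelled Aha-Tn7 peptide (full inhibition) | replicates = singlicate testing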
PLC-beta3 inh = PLC-beta3 (human) inhibition, primary screen; Purified PLC-beta3, fluorogenic substrate, fluorescence; inhibition, % at 12.2 µM; hit rate 0.18% among 370,000; AID 720704; in the data active = inhibition above about 11%;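 also: 0% = median of compound wells on plate and 100% = full blocker control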
PLCg1 inh = PLC-gamma1 (human) inhibition, primary screen; purified PLC-gamma1, fluorogenic substrate, fluorescence; inhibition, % at 12.2 µM; hit rate 0.84% among 370,000; P19174; in the data active = inhibition above about 9.5%
Target sequence (P19174 whole entry, looked up): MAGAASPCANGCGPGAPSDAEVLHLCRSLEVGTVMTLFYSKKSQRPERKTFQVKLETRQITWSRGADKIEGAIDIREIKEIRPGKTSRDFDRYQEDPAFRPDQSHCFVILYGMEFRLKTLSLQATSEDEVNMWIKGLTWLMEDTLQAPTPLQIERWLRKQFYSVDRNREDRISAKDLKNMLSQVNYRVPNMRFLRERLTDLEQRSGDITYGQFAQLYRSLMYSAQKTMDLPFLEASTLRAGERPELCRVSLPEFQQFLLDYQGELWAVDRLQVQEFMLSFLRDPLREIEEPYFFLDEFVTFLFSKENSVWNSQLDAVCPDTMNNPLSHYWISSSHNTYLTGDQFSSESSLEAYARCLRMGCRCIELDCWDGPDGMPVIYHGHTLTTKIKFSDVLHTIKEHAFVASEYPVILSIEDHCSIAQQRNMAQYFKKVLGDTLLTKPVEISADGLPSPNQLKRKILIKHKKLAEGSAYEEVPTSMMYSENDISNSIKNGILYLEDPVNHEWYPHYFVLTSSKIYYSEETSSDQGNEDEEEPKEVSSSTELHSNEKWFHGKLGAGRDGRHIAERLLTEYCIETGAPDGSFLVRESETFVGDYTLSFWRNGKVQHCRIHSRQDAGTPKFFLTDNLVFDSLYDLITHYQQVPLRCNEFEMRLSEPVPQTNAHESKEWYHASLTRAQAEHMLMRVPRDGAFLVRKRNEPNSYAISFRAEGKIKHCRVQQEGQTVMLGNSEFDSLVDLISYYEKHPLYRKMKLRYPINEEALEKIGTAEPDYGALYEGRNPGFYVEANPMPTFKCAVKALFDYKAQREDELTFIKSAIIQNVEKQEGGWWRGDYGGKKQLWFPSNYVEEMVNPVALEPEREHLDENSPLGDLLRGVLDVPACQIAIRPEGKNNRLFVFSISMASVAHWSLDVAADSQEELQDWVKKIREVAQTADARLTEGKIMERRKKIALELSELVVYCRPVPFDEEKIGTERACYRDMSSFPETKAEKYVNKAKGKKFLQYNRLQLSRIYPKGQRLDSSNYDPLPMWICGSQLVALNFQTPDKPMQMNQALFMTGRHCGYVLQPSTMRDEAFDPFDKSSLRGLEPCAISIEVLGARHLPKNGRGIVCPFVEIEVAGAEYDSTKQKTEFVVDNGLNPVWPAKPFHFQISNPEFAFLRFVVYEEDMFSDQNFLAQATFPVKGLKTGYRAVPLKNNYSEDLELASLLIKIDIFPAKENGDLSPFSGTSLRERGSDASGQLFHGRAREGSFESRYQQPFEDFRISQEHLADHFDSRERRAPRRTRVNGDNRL
KLK7 act conf = proKLK7 activation, confirmation. activation, % at 7 µM. AID 686949. shares compounds with KLK7 zymogen act. hit rate 68% among 3,200. purified proKLK7, EDANS-DABCYL substrate fluorescence; scaled: vehicle 0, mature enzyme 100;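 active = activation, as change over the incubation, above the mean of all tested compounds plus 3 SD, cut at about 13% in these data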
EDANS interfere = fluorescence interference counter-screen for KLK7 activators; hit rate 80% among 3,200; EDANS-DABCYL substrate fluorescence interference, no enzyme, 4 h; solvent 0%, active enzyme control 100%; shares compounds with KLK7 zymogen act; activation, % at 7 µM;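 active = activation above the all-compound mean plus 3 SD, ignoring values outside control-based bounds, cut at about 4.8% in these data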;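 also: value is the 4 h activation minus the activation read at time zero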
K7 EDANS ctr = counter-screen for kallikrein-7 activators: EDANS-DABCYL interference, dose response. shares compounds with KLK7 zymogen act. EC50, µM. hit rate 20% among 250. AID 720493. EDANS-DABCYL peptide fluorescence interference, no enzyme;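 active = compounds that raise the fluorescence signal in this interference counterscreen, with EC50 at or below 10 µM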;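 also: intact quenched peptide substrate alone read at 355 nm excitation and 520 nm emission; signal is fluorescence gain from T0 to T4 after four hours at room temperature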
The depositor's hits bear a star. Sampled rows, rich in hits. Any-hit rate of the full collection: about 3%.

For CC1CCN(C(=O)COC(=O)c2ccc3ccccc3n2)CC1 the results were CendR NRP1 mod 3.5, KLK7 zymogen act -0.3, Tn6 DDE FP -0.8, DDE Tn7 FP inh 6.9, PLC-beta3 inh -9.1 and PLCg1 inh 0.4.
CCOC(=O)N1CCN(C(=O)Nc2ccc3nc(C)c(C)nc3c2)CC1 was read as CendR NRP1 mod 44.4*, KLK7 zymogen act 15.8*, Tn6 DDE FP -3.7, DDE Tn7 FP inh -3.3, PLC-beta3 inh inactive, PLCg1 inh -440.6, KLK7 act conf 38.5* and EDANS interfere 32.9*.
For CC[n+]1ccccc1/C=C/c1ccc(N(C)C)cc1 the results were CendR NRP1 mod -143.6, KLK7 zymogen act -0.2, Tn6 DDE FP -9.1, DDE Tn7 FP inh -24.9, PLC-beta3 inh -28.2 and PLCg1 inh -23.7.
For Cc1ccc(NC(=O)CSc2n[nH]c(-c3ccco3)n2)cc1 the results were CendR NRP1 mod 1.3, KLK7 zymogen act 0.2, Tn6 DDE FP 3.2, DDE Tn7 FP inh -2.1, PLC-beta3 inh 2.7 and PLCg1 inh 1.1.
Screening COCCCn1c(C(=O)N2CCOCC2)cc2c(=O)n3cccc(C)c3nc21 returned CendR NRP1 mod 18.1, KLK7 zymogen act 18.7*, Tn6 DDE FP -5.1, DDE Tn7 FP inh -4.9, PLC-beta3 inh inactive, PLCg1 inh inactive, KLK7 act conf 17.0* and EDANS interfere 17.7*.
For COc1ccc(-c2cn3cccnc3n2)cc1F the results were CendR NRP1 mod 5.2, KLK7 zymogen act 64.3*, Tn6 DDE FP -3.8, DDE Tn7 FP inh -2.8, PLC-beta3 inh inactive, PLCg1 inh inactive, KLK7 act conf 77.7* and EDANS interfere 82.5*.
`CCOC(=O)CCCNC(=O)COC(=O)c1cc(C)cc(C)c1` gave CendR NRP1 mod 1.7, KLK7 zymogen act 0.0, Tn6 DDE FP 5.2, DDE Tn7 FP inh 3.2, PLC-beta3 inh 1.5 and PLCg1 inh -1.7.
O=C(OCC#CCSc1nnc(-c2cccc3ccccc23)o1)c1cc(F)c(F)c(F)c1 was read as Tn6 DDE FP 1.4, DDE Tn7 FP inh -6.8, PLC-beta3 inh -0.3 and PLCg1 inh -3.7.
Screening Cc1ccc2nc(NC(=O)c3ccc(Cn4cc(Cl)cn4)o3)sc2c1 returned CendR NRP1 mod -4.6, KLK7 zymogen act 57.0*, Tn6 DDE FP 1.1, DDE Tn7 FP inh -4.2, PLC-beta3 inh -142.0, PLCg1 inh -109.5, KLK7 act conf -100.1 and EDANS interfere -80.7.
Cc1cc(C(=O)O[C@H]2[C@H](Cc3ccccc3)NS(=O)(=O)[C@H]3C[C@@H]4C=C[C@]23O4)ccc1[N+](=O)[O-] was read as CendR NRP1 mod -0.2, KLK7 zymogen act 0.1, Tn6 DDE FP 3.9, DDE Tn7 FP inh -0.7, PLC-beta3 inh 6.2 and PLCg1 inh 2.8.
`COc1ccc(-c2cc(C(=O)NCCN3CCOCC3)c3ccccc3n2)cc1` gave CendR NRP1 mod -9.0, KLK7 zymogen act 14.8*, Tn6 DDE FP -0.1, DDE Tn7 FP inh 1.8, PLC-beta3 inh inactive, PLCg1 inh inactive, KLK7 act conf 5.8 and EDANS interfere -0.3.
For CC1CCc2[nH]c3ccc(C(=O)O)cc3c2C1 (configuration not stated) the results were CendR NRP1 mod -3.5, KLK7 zymogen act 1.4, Tn6 DDE FP 5.3, DDE Tn7 FP inh -5.7, PLC-beta3 inh -10.6 and PLCg1 inh -3.3.
COc1ccccc1N1C(=O)c2ccccc2NC1c1cc(OC)c(OC)c(OC)c1 (configuration not stated) was read as CendR NRP1 mod 4.4, KLK7 zymogen act 22.9*, Tn6 DDE FP -4.0, DDE Tn7 FP inh -10.0, PLC-beta3 inh inactive, PLCg1 inh -447.6, KLK7 act conf 13.8* and EDANS interfere 14.6*.
Screening O=C(O)CCC(=O)N1CCN(c2nc(-c3ccccc3)c3ccccc3n2)CC1 returned CendR NRP1 mod -5.2, KLK7 zymogen act 31.7*, Tn6 DDE FP -1.1, DDE Tn7 FP inh -4.1, PLC-beta3 inh inactive, PLCg1 inh -420.7, KLK7 act conf 7.5 and EDANS interfere 8.6*.
For COc1ccccc1CN1CC(C(=O)N(C)CCOc2ccccc2)CCC1=O (configuration not stated) the results were CendR NRP1 mod 11.1, KLK7 zymogen act 0.4, Tn6 DDE FP 13.7, DDE Tn7 FP inh 9.6, PLC-beta3 inh -5.2 and PLCg1 inh -1.2.
O=C(OC12CCCN(C1)/C(=C/c1ccncc1)C2)C1CCCCC1 (configuration not stated) was read as KLK7 zymogen act 1.1, Tn6 DDE FP 3.4, DDE Tn7 FP inh -2.0, PLC-beta3 inh -10.9 and PLCg1 inh -10.3.
For O=C(NCc1ccccc1)c1onc(CSc2ccc(Cl)cc2)c1C(=O)NCc1ccccc1 the results were CendR NRP1 mod 13.0, KLK7 zymogen act 0.0, Tn6 DDE FP -4.7, DDE Tn7 FP inh -5.8, PLC-beta3 inh 2.8 and PLCg1 inh 3.4.
For CCOC(=O)c1cc2c(=O)n3ccccc3nc2n(Cc2ccco2)c1=NC(=O)c1cccc(OC)c1 the results were CendR NRP1 mod -38.8, KLK7 zymogen act 28.7*, Tn6 DDE FP -4.9, DDE Tn7 FP inh 0.9, PLC-beta3 inh inactive, PLCg1 inh inactive, KLK7 act conf 41.8* and EDANS interfere 52.8*.
For Cc1ccccc1Cn1cc(CN2[C@@H](CC(C)C)COc3cccc(F)c3S2(=O)=O)nn1 the results were KLK7 zymogen act -0.1, Tn6 DDE FP 5.4, DDE Tn7 FP inh -4.5, PLC-beta3 inh 1.5 and PLCg1 inh 1.4.
Screening CC(c1ccccc1)n1cc(C(=O)N2CCCN(Cc3ccccc3)CC2)nn1 (configuration not stated) returned KLK7 zymogen act 0.1, Tn6 DDE FP -3.8, DDE Tn7 FP inh -6.0, PLC-beta3 inh 0.9 and PLCg1 inh 4.8.
For CCn1ccnc1CN1CCCC(C(=O)c2ccc3cc(OC)ccc3c2)C1 (configuration not stated) the results were CendR NRP1 mod 20.2, KLK7 zymogen act 35.9*, Tn6 DDE FP 0.7, DDE Tn7 FP inh 10.0, PLC-beta3 inh -330.2, PLCg1 inh -226.1, KLK7 act conf -2.6 and EDANS interfere -5.8.
`Cc1nc2ccc(NC(=S)NCc3ccccc3)cc2nc1C` gave CendR NRP1 mod -19.1, KLK7 zymogen act 2.6, Tn6 DDE FP 0.1, DDE Tn7 FP inh 4.8, PLC-beta3 inh -58.9 and PLCg1 inh -48.6.
`COc1ccc2c(c1)c1ncn(CC3CCCO3)c(=O)c1n2C` (configuration not stated) gave CendR NRP1 mod 1.9, KLK7 zymogen act 12.8*, Tn6 DDE FP -3.4, DDE Tn7 FP inh -2.1, PLC-beta3 inh -425.4, PLCg1 inh -445.9, KLK7 act conf 3.0 and EDANS interfere 3.5.

Screening results as filed in PubChem.
